# Screens: PubChem BioAssay, The Scripps Research Institute Molecular Screening Center
# PKA-R1A act: activators of PKA-R1A holoenzyme, primary screen, biochemical, fluorescence polarization, Cy5-IP20, bovine R1A, mouse PKAc. cAMP-dependent protein kinase type I-alpha regulatory subunit (Bos taurus) + …. PKA-R1A dissociation; scaled: DMSO 0%, 113 µM cGMP 100%. activation, % at 11.4 µM. 340,000 tested, 0.083% active;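 active = percent activation above the mean of all tested compounds plus 3 SD, cut at about 19% in these data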;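 note: higher means more PKAc released from R1A so a rise in polarization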
# IMP-1 inh-1: IMP-1 metallo-beta-lactamase inhibitors, primary screen, biochemical, epi-absorbance readout, Pseudomonas aeruginosa enzyme; purified IMP-1, nitrocefin hydrolysis, epi-absorbance fluorescence; inhibition, % at 5.6 µM; 290,000 tested, 0.45% active; AID 1556, 2009;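 active = inhibition above the mean plus 3 SD of all compounds in the same screening run, cut at about 4.5% in these data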;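 note: 0% = IMP-1 with DMSO and 100% = DMSO wells lacking enzyme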
#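 system = purified recombinant IMP-1 beta-lactamase | amount = 0.2 nM IMP-1, as dispensed | medium = HEPES buffer pH 7.1 with ZnSO4 and Brij 35 | times = 25 °C, 15 min preincubation, 25 min reaction | detection = plate fluorescence quenching by hydrolysis product, ex 480/em 530 nm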
# MsrA inhibitor: bovine MsrA enzyme inhibitors, primary screen, biochemical, absorbance, HTS; Methionine sulfoxide reductase A (Bos taurus); purified bovine MsrA, absorbance read-out; inhibition, % at 15.5 µM; 360,000 tested, 0.75% active; AID 651718, 2012; in the data active = inhibition above about 4.5%;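 note: 0% = vehicle wells with enzyme and 100% = reference inhibitor wells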
# PKA-R2B activ: activators of PKA-R2B holoenzyme, primary screen, biochemical, fluorescence polarization, Cy5-IP20, human | activation, % at 11.4 µM | AID 504700, 2011 | 340,000 tested, 0.079% active | PKA-R2B holoenzyme dissociation; R2B truncated from residue 108, S112A mutant; 0% DMSO only, 100% 113 µM cGMP;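 active = activation above a cutoff set at the mean over all compounds plus 3 SD, cut at about 18% in these data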;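 note: higher means more holoenzyme dissociation and a rise in polarization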
# Target sequence (P31323 whole entry, looked up, other chains not shown, the tested form may be a part): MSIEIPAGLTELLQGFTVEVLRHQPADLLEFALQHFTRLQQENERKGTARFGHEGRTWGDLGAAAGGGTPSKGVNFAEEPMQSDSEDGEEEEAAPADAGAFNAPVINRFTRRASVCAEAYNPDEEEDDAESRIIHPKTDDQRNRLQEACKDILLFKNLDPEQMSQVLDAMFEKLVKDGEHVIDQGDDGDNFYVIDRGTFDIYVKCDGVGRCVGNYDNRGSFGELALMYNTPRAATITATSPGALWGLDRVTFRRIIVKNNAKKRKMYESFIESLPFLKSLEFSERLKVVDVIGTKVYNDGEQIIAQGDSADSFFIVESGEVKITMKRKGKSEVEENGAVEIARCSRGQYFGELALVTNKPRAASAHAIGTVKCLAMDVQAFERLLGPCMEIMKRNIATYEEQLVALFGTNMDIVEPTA
# VIM-2 inh: VIM-2 metallo-beta-lactamase inhibitors, primary screen, biochemical, epi-absorbance readout, Pseudomonas aeruginosa enzyme; 290,000 tested, 0.89% active; AID 1527, 2009; inhibition, % at 5.6 µM; purified VIM-2, nitrocefin hydrolysis, epi-absorbance fluorescence;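 active = inhibition above the mean of all tested compounds plus 3 SD, cutoff set per screening run, cut at about 7.5% in these data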;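 note: red hydrolysis product quenches plate fluorescence so inhibitors raise well fluorescence; 0% = enzyme with DMSO and 100% = DMSO without enzyme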
# bovine MsrA act: bovine MsrA enzyme activators, primary screen, biochemical, absorbance, HTS; Methionine sulfoxide reductase A (Bos taurus); purified bovine MsrA, absorbance read-out; activation, % at 10.6 µM; 360,000 tested, 0.3% active; AID 602163, 2012; in the data active = activation above about 7.5%;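 note: 0% = vehicle and 100% = reference activator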
# IMP-1 inh-2: IMP-1 metallo-beta-lactamase inhibitors, confirmation, selectivity assay for selective VIM-2 inhibitor project, biochemical, epi-absorbance readout, triplicate; purified IMP-1, nitrocefin hydrolysis, epi-absorbance fluorescence; shares compounds with VIM-2 inh; 1,300 tested, under 10 active; inhibition, % at 5.6 µM; call rule not given here;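 note: 0% = enzyme with vehicle and 100% = vehicle without enzyme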
# VIM-2 FRET ctr: VIM-2 inhibitors in FRET format, confirmation, artefact control for selective VIM-2 inhibitor project, biochemical, epi-absorbance artifact exclusion; inhibition, % at 5.6 µM; 1,300 tested, 23% active; AID 1857, 2009; shares compounds with VIM-2 inh; purified VIM-2, CCF2 FRET substrate hydrolysis;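 active = inhibition above the mean of all tested compounds plus 3 SD, cut at about 19% in these data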;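 note: 0% = VIM-2 plus DMSO and 100% = no enzyme wells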
# TEM-1 counter: TEM-1 serine beta-lactamase inhibitors, counter-screen for VIM-2 inhibitor project, biochemical, epi-absorbance, HTS; shares compounds with VIM-2 inh; Purified TEM-1, nitrocefin hydrolysis, epi-absorbance fluorescence; AID 1866, 2009; 1,300 tested, 3% active; inhibition, % at 5.6 µM;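 active = inhibition above that campaign's mean inhibition plus 3 SD, cut at about 0.46% in these data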;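 note: 0% = TEM-1 with DMSO and 100% = TEM-1 with 100 µM potassium clavulanate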
# VIM-2 inh conf: VIM-2 metallo-beta-lactamase inhibitors, confirmation, biochemical, epi-absorbance, hits shared with IMP-1 screen | shares compounds with VIM-2 inh | purified VIM-2, nitrocefin hydrolysis | inhibition, % at 5.6 µM | 1,300 tested, 96% active | AID 2187, 2009;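 active = inhibition of the VIM-2 beta-lactamase enzyme above about 11% from the earlier first-round screen, limit read from the data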;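 note: 0% = VIM-2 with DMSO and 100% = buffer wells without enzyme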
# The depositor's hits bear a star; . = not tested or not shown. The list is not random: actives were taken first. Their share in the collection is about 2.1%.
SMILES,PKA-R1A act,IMP-1 inh-1,MsrA inhibitor,PKA-R2B activ,VIM-2 inh,bovine MsrA act,IMP-1 inh-2,VIM-2 FRET ctr,TEM-1 counter,VIM-2 inh conf
Cc1cc(NCCCn2ccnc2)n2nc(-c3ccc(F)cc3)cc2n1,1,-1,0,5,41*,0,0,-12,3.0*,67*
C=CCCC1CN(CC=C)S(=O)(=O)c2c(F)cccc2O1 (stereo unspecified),.,.,-1,.,.,.,.,.,.,.
O=C1NC(=O)N2CCSC2(Cc2ccccc2)N1 (stereo unspecified),0,.,0,-4,.,-3,.,.,.,.
CCCCCCCCCCCCCCCC(=O)Nc1ccn(C2OC(CO)C(O)C2O)c(=O)n1 (stereo unspecified),9,.,0,1,.,0,.,.,.,.
COC(=O)/C=C1\OCc2cc(OC)c(OC)cc21,.,.,3,.,.,.,.,.,.,.
CCn1c2ccccc2c2nnc(SCCN3CCCCC3)nc21,1,-4,3,-7,19*,-2,-1,2,-1,22*
COC(=O)C1(C(=O)OC)C2C(=O)C3C(C21)C3(C(=O)OC(C)(C)C)C(=O)OC(C)(C)C (stereo unspecified),13,.,1,-5,.,-4,.,.,.,.
C/C(=N\NC(=O)c1ccc(F)cc1)c1ccc(N2CCOCC2)cc1,4,-3,2,4,0,-3,.,.,.,.
CCCSc1nnc(NC(=O)CSc2sc3c(O)cc(=O)[nH]c3c2C#N)s1,-1,-4,1,-2,-2,-4,.,.,.,.
CCN1CCc2c(sc(NC(=O)c3ccc(S(=O)(=O)N4CCOCC4)cc3)c2C(=O)OC)C1,-6,-3,3,-2,64*,-5,-2,-2,-4,77*
[O-]c1n[n+](-c2ccc(Cl)cc2)cc2ccccc12,1,-2,3,2,19*,-5,-3,-11,0,2
N#Cc1cc2c(=O)n3ccccc3nc2n(CCCn2ccnc2)c1=N,0,0,0,-6,45*,2,-2,-10,-3,78*
C[C@H](CO)N1C[C@H](C)[C@@H](CN(C)Cc2ccncc2)Oc2c(NS(=O)(=O)c3cn(C)cn3)cccc2C1=O,-5,.,0,11,.,-1,.,.,.,.
CC(=C/c1ccccc1)/C=N/n1c(-c2ccco2)n[nH]c1=S,-2,-2,1,-3,17*,1,-3,38*,-7,23*
CCSc1nncn1/N=C/c1ccc(OC)c(OC)c1,-24,-2,3,-2,24*,-5,-3,0,-6,41*
CCCCn1c2ccc(C)cc2c2nnc(SCCN3CCCCC3)nc21,4,-3,2,5,22*,0,-3,8,-8,33*
C[C@H](CO)N1C[C@H](C)[C@H](CN(C)C(=O)Nc2ccc(C(F)(F)F)cc2)Oc2ncc(-c3cccnc3)cc2C1=O,7,.,-1,10,.,0,.,.,.,.
